Data published in ChEMBL document CHEMBL1123429, “Influence of alkyl chain ramification on estradiol receptor binding affinity and intrinsic activity of 1,2-dialkylated 1,2-bis(4- or 3-hydroxyphenyl)ethane estrogens and antiestrogens” (J Med Chem, 1986).

Columns and labels:
[1] = target: Estrogen receptor (Bos taurus) (UniProt Q9XSB5+P49884); assay: Relative binding affinity (RBA) for calf uterine estrogen receptor; type: protein assay
Outline: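 Displacement of [³H]estradiol from calf uterine cytosol; incubated 16 h at 4 °C. Dextran-coated charcoal stops incubation; after centrifugation, supernatant radioactivity counted. Six competitor concentrations spanning 50% competition; % bound vs log concentration plotted to obtain concentrations halving binding for unlabeled estradiol and test compound, giving RBA. Mean of four determinations.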

[2] = target: T1, Estrogen receptor (Mus musculus) (UniProt O08537+P19785); assay: Anti-uterotrophic effect in mice at 0 ug; type: functional
Outline: (§1)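 Immature female NMRI mice, 20 days old (15.0 ± 2.5 g), randomized into groups of 10. Compound in olive oil (0.1 mL) injected sc daily for 3 days together with estrone; uteri removed 24 h after the last injection, fixed in Bouin's solution, washed, dried and weighed. Effect expressed as uterus dry weight (mg)/body weight (g) × 100; inhibition of estrone-stimulated growth.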

[3] = target: T1, Estrogen receptor (Mus musculus); assay: Inhibition of estrone-stimulated uterine growth in immature mice at 10 ug; type: functional; outline: as §1
[4] = target: T1, Estrogen receptor (Mus musculus); assay: Inhibition of estrone-stimulated uterine growth in immature mice at 300 ug; type: functional; outline: as §1
[5] = target: T1, Estrogen receptor (Mus musculus); assay: Anti-uterotrophic effect in mice at 10 ug; type: functional; outline: as §1
[6] = target: T1, Estrogen receptor (Mus musculus); assay: Anti-uterotrophic effect in mice at 100 ug; type: functional; outline: as §1
[7] = target: T1, Estrogen receptor (Mus musculus); assay: Anti-uterotrophic effect in mice at 30 ug; type: functional; outline: as §1
[8] = target: T1, Estrogen receptor (Mus musculus); assay: Anti-uterotrophic effect in mice at 300 ug; type: functional; outline: as §1
[9] = target: T1, Estrogen receptor (Mus musculus); assay: Inhibition of estrone-stimulated uterine growth in immature mice at 100 ug; type: functional; outline: as §1
[10] = target: T1, Estrogen receptor (Mus musculus); assay: Inhibition of estrone-stimulated uterine growth in immature mice at 30 ug; type: functional; outline: as §1
[11] = target: T1, Estrogen receptor (Mus musculus); assay: Inhibition of estrone-stimulated uterine growth in immature mice at 3 ug; type: functional; outline: as §1
[12] = target: T1, Estrogen receptor (Mus musculus); assay: Anti-uterotrophic effect in mice at 3 ug; type: functional; outline: as §1
[13] = target: T1, Estrogen receptor (Mus musculus)

T1 sequence (O08537 whole entry, looked up): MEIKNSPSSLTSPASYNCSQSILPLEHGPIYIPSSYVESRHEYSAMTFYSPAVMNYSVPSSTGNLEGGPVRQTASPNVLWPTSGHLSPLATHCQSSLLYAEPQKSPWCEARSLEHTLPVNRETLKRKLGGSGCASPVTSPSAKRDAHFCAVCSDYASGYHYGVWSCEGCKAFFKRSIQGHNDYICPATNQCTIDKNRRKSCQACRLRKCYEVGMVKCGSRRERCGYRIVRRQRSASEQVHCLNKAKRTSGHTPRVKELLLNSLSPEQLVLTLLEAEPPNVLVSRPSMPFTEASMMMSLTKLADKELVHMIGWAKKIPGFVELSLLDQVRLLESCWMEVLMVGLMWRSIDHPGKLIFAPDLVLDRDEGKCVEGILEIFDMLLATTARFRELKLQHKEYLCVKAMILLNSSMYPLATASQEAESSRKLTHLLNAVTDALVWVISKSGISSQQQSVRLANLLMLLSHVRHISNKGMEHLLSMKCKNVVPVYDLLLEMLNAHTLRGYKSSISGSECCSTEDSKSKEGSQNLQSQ
T1 sequence (P19785 whole entry, looked up): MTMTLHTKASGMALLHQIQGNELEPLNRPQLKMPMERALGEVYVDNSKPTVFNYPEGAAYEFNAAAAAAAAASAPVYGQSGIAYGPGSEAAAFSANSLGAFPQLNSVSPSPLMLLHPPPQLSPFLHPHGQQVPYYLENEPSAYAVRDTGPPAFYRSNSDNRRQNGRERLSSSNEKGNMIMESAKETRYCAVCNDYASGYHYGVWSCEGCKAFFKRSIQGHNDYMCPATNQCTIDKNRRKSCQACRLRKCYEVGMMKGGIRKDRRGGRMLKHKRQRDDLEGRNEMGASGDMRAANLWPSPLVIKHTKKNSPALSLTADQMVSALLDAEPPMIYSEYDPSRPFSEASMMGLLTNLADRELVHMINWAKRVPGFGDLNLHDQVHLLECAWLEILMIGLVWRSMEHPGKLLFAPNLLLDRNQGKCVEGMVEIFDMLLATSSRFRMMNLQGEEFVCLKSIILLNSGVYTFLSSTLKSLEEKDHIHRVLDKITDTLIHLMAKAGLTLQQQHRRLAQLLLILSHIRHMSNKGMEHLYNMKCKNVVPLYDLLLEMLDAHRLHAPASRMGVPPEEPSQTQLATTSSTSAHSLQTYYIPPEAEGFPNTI

## CC(C)[C@@H](c1cccc(O)c1)[C@@H](c1cccc(O)c1)C(C)C
[1]
  relative binding affinity (RBA): 15

## CCC[C@H](c1cccc(O)c1)[C@@H](CCC)c1cccc(O)c1
[1]
  relative binding affinity (RBA): 4
[2]
  Effect: 14.5
[3]
  inhibition: 14%
[4]
  inhibition: 42%
[4]; in the assay text read “30 ug” for “300 ug”
  inhibition: 18%
[5]
  Effect: 42.1
[6]
  Effect: 34.7
[7]
  Effect: 40.8
[8]
  Effect: 33
[9]
  inhibition: 37%

## CC(C)[C@@H](c1ccc(O)cc1)[C@@H](c1ccc(O)cc1)C(C)C
[1]
  relative binding affinity (RBA): 30

## CC(C)(C)[C@H](c1ccc(O)cc1)[C@H](c1ccc(O)cc1)C(C)(C)C
[1]
  relative binding affinity (RBA): 1.5

## CC[C@H](c1ccc(O)cc1)[C@@H](CC)c1ccc(O)cc1
[1]
  relative binding affinity (RBA): 25

## CCC(C)[C@@H](c1ccc(O)cc1)[C@@H](c1ccc(O)cc1)C(C)CC (stereo partly drawn)
[1]
  relative binding affinity (RBA): 5

## CC(C)C[C@H](c1ccc(O)cc1)[C@@H](CC(C)C)c1ccc(O)cc1
[1]
  relative binding affinity (RBA): 1.5

## CC(C)CC(c1cccc(O)c1)[C@H](CC(C)C)c1cccc(O)c1 (single isomer, unassigned)
[1]
  relative binding affinity (RBA): 0.5
[2]
  Effect: 14.5
[4]
  inhibition: 26%
[10]
  inhibition: 19%
[6]
  Effect: 37.9
  inhibition: 27%
[7]
  Effect: 40.3
[8]
  Effect: 38.2

## CC[C@H](c1cccc(O)c1)[C@@H](CC)c1cccc(O)c1
[1]
  relative binding affinity (RBA): 11
[2]
  Effect: 14.5
[3]
  inhibition: 39%
[10]
  inhibition: 51%
[11]
  inhibition: 20%
[5]
  Effect: 34.1
[6]
  Effect: 32.7
  inhibition: 43%
[12]
  Effect: 40.1
[7]
  Effect: 30.2

## CCC(C)[C@@H](c1cccc(O)c1)[C@@H](c1cccc(O)c1)C(C)CC (stereo partly drawn)
[1]
  relative binding affinity (RBA): 3

## C[C@]12CC[C@@H]3c4ccc(O)cc4CC[C@H]3[C@@H]1CCC2=O
[13]
  Effect: 46.5

## CC(C)(C)[C@H](c1cccc(O)c1)[C@H](c1cccc(O)c1)C(C)(C)C
[1]
  relative binding affinity (RBA): 0.7

## CCC[C@H](c1ccc(O)cc1)[C@@H](CCC)c1ccc(O)cc1
[1]
  relative binding affinity (RBA): 8
